# Screening data as filed in PubChem BioAssay.
# PERK inh – blocks human PERK kinase. CHO PERK-DD fusion, SEAP luminescence translation reporter. inhibition, % at 5.6 µM. 220,000 tested, 0.17% active. AID 1416;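 active = inhibition above the mean inhibition of all tested compounds plus 3 SD, set separately per screening campaign, cut at about 2.9% in these data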;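 also: PERK kinase domain activated by AP20187 dimerizer at 100 nM; 0% = DMSO with dimerizer and 100% = rapamycin at 8.4 µM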
# Runt-CBFb FRET – blocks binding of human RUNX1 Runt domain to CBFb. Q01196+Q13951. Cerulean-Runt/Venus-CBFb FRET ratio 530/480, 1 h. inhibition, % at 20 µM. 220,000 tested, 0.46% active. AID 1496;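 active = inhibition over about 50% at 20 µM in the single-dose screen, limit read from the data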;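 also: 0% = DMSO wells and 100% = excess unlabeled CBFb competitor control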
#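 Measured by: fluorescence energy transfer, 422 nm excitation, 530/480 nm emission; test system: Cerulean-tagged RUNX1 Runt domain (FRET donor) fusion protein; buffer or medium: Tris pH 7.5 buffer with BSA; compound: one dose, 20 µM compound, 1% DMSO; times: two 1 h room-temperature incubations shielded from light; benchmarks: unlabeled CBFb 5 µM, positive control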
# Runt-SMMHC FRET – Runt domain-CBFb-SMMHC interaction inhibition; inhibition, % at 20 µM; Q01196+Q13951; 220,000 tested, 0.74% active; Cerulean-Runt/Venus-CBFb-SMMHC FRET ratio 530/480, 1 h; AID 1434;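 active = mean inhibition across duplicate retests at 20 µM reaching about 50%, limit read from the data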;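 also: 0% = DMSO wells and 100% = wells with excess untagged CBFb-SMMHC; inhibitors lower the FRET ratio by blocking Runt binding to CBFb-SMMHC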
# Hck Nef HTS – inhibitors of human Hck kinase activated by Nef; P08631; inhibition, % at 20 µM; Recombinant Hck-YEEI plus Nef, Z-Lyte FRET kinase assay; AID 463187; 220,000 tested, 0.68% active;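 active = Hck-Nef kinase inhibition above about 50%, limit read from the data; inactive = inhibition below that limit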;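 also: 0% = DMSO with Hck plus Nef and 100% = Hck alone without Nef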
# eIF4E-4G inh – blocks eIF4E binding to eIF4G. TR-FRET eIF4E-eIF4GI(517-606) binding, 2 h. inhibition, % at 21.7 µM. 220,000 tested, 0.37% active;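 active = inhibition above about 30%, limit read from the data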;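 also: 0% = full FRET control wells and 100% = background wells lacking eIF4GI fragment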
# RanGTP-Imp inh – disruptors of Ran-importin-beta complex formation – biochemical, FRET, CFP-Ran, YFP-importin-beta, homogeneous, primary screen | inhibition, % (test concentration not listed) | 300,000 tested, 1.1% active | AID 2216 | cell-free CFP-Ran/YFP-importin-beta FRET ratio;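 active = more than half of the replicate wells show a fall in the fluorescence ratio signal beyond about 16%, limit read from the data, passing the limit was not always enough; inconclusive = exactly half of the replicate wells pass the set limit; inactive = fewer than half of replicates pass the limit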;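 also: 0% = DMSO wells and 100% = Ran loaded with GDP instead of GTP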
# Hck Nef conf – Hck-Nef kinase inhibition, confirmation; shares compounds with Hck Nef HTS; Recombinant Hck-YEEI:Nef, Z-Lyte FRET kinase assay; calls only at 10 µM; 1,300 tested, 28% active;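 active = average inhibition of at least 50%, with Z-scores no higher than 3 in both the phospho-tyrosine peptide and fluorescence counterscreens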
# Numbers without * were called inactive; i = inactive; ? = inconclusive; · = not tested or not shown; + = active, no number; [ ] = another dose, or the depositor's remark. The list is not random: actives were taken first. Their share in the collection is about 2.2%.
SMILES,PERK inh,Runt-CBFb FRET,Runt-SMMHC FRET,Hck Nef HTS,eIF4E-4G inh,RanGTP-Imp inh,Hck Nef conf
COc1ccc(CCNc2ccc(C(CC(N)=O)NC(=O)Cc3ccc(Br)cc3)cc2[N+](=O)[O-])cc1 (stereo not drawn),·,-8,-12,57*,-5,-9,i
Nc1c(C(=O)N/N=C/c2ccccc2)cnn1-c1ccccc1,-2,1,0,68*,-3,2,i
CNc1nc(-c2cccs2)cc(C(F)(F)F)c1C#N,1,11,88*,104*,0,109*,i
O=C(Nc1c[nH]c(=O)[nH]c1=O)c1ccc2c(c1)C(=O)N(c1cccc([N+](=O)[O-])c1)C2=O,2,-2,-8,94*,6,7,+
Cc1ccc(N=Nc2c(C)[nH]n(C(N)=S)c2=O)cc1,0,-2,-2,-33,-4,0,·
CCOC(=O)C1=C(C)NC2=C(C(=O)CC(C)(C)C2)C1c1ccc(N(C)C)cc1 (stereo not drawn),0,4,16,5,-4,1,·
Cn1c(=O)[nH]c(=O)c2c1nc(N/N=C/C(Br)=C/c1ccccc1)n2CCO,1,5,-17,60*,5,?,+
Fc1cccc(-n2c(-c3ccco3)nc3nc4ccccc4nc32)c1,0,24,-56,2,-13,-9,·
CCc1nnc(NS(=O)(=O)c2ccc(NC(=S)NC(=O)/C=C/c3ccc(C(C)C)cc3)cc2)s1,0,-47,-83,65*,64*[fluorescence artefact?],-5,+
CCS(=O)(=O)Nc1cc(-c2nc3cccnc3s2)ccc1C,0,4,-7,1,2,2,·
Fc1ccc(/C=N/Nc2ncnc3nc[nH]c23)cc1F,1,-5,2,68*,-4,1,+
CCn1c(=N)c(S(=O)(=O)c2ccc(Cl)cc2)cc2c(=O)n3ccccc3nc21,1,·,·,20,-3,2,·
COc1ccc2cc(C(N)=O)c(=Nc3ccc(C)cc3)oc2c1,1,-2,-1,-40,-6,5,·
O=C(NC1CC1)C1=C[C@H](C2CC2)C[C@H](OCCCCO)O1,0,1,-5,4,0,-2,·
Cc1cc(-c2nc3cccnc3s2)ccc1NS(=O)(=O)c1ccc2c(c1)OCCO2,0,102*,119*,71*,0,71*,·
CCOC(=O)c1cnc2c(-c3ccc(F)cc3)cnn2c1C(F)(F)F,1,1,-1,82*,0,·,i
CCOC(=O)c1c(NC(=O)CSc2nnc(-c3c[nH]c4ccccc34)n2CCOC)sc2c1CCCC2,0,0,-4,-5,-5,-6,·
Cc1ccc2cc(S(=O)(=O)NCCC(=O)O)ccc2c1,1,4,3,1,-7,?,·
C=CCNC(=O)c1cccc(Br)c1,1,3,-2,1,-3,24*,·
O=C(Nc1ccc(-n2nncc2-c2ccco2)cc1)c1cc2ccccc2oc1=O,0,4,-33,51*,-64,-1,+
Cc1ccc(S(=O)(=O)Oc2ccc(C3C4=C(CCCC4=O)OC4=C3C(=O)CCC4)cc2)cc1,-1,·,-6,2,-17,1,·
COc1ccc(C)cc1NC(=O)Nc1cnccn1,2,0,4,102*,1,0,+
COc1cc2oc(-c3ccc(O)cc3)cc(=O)c2c(O)c1OC,·,0,-3,89*,58*,?,+
CC(=O)Nc1ccc(-c2csc(NC(=O)C3CC(=O)N(c4ccc5c(c4)OCCO5)C3)n2)cc1 (stereo not drawn),1,-1,-4,51*,-3,-4,i
CC(=O)Oc1ccc(C(=O)Nc2cc(NC(=O)c3ccc(OC(C)=O)cc3)cc(C(=O)NC(C)(C)C)c2)cc1,1,-5,-6,6,2,-2,·
CC(C)n1cnc2c(NCc3ccccc3)nc(NCc3ccccc3)nc21,·,2,2,28,-2,-1,·
CCOC(=O)c1c(NC(=S)N2CCCCC2)sc2c1CCN(C(=O)OCC)C2,0,-1,0,-4,-3,5,·
